Source: ChEMBL document CHEMBL4811231, “Discovery and structural optimization of 3-O-β-chacotriosyl oleanane-type triterpenoids as potent entry inhibitors of SARS-CoV-2 virus infections” (Eur J Med Chem, 2021)
Calls of active or inactive are those of the source. No cut-off for these calls is given here.

System: Vesicular stomatitis virus
Assay: Antiviral activity against pseudotype VSV harbouring glycoprotein infected human 293T/ACE2 cells assessed as inhibition of viral infection measured after 48 hrs by luciferase reporter gene assay
Format: functional, organism-based
Procedure, shortened: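 293T-ACE2 cells (20,000/well) were seeded and treated 24 h later with graded compound concentrations mixed with pseudovirus supernatant, then incubated 48 h. The HIV-based pseudovirus (pNL4-3.Luc.R-E-) carried SARS-CoV-2 S or VSV-G and was made by co-transfecting HEK293T cells; supernatant was harvested at 48 h and filtered (0.45 µm). Read-out was luciferase activity in cell lysates. Sal-C was the positive control.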

Structure (SMILES)	inhibition
C[C@@H]1O[C@@H](O[C@H]2[C@H](O[C@H]3CC[C@]4(C)[C@H]5CC=C6[C@@H]7CC(C)(C)CC[C@]7(C(=O)NCc7ccccc7)CC[C@@]6(C)[C@]5(C)CC[C@H]4C3(C)C)O[C@H](CO)[C@@H](O[C@@H]3O[C@@H](C)[C@H](O)[C@@H](O)[C@H]3O)[C@@H]2O)[C@H](O)[C@H](O)[C@H]1O	inactive
C[C@@H]1O[C@@H](O[C@H]2[C@H](O[C@H]3CC[C@]4(C)[C@H]5CC=C6[C@@H]7CC(C)(C)CC[C@]7(C(=O)NCc7ccccc7F)CC[C@@]6(C)[C@]5(C)CC[C@H]4C3(C)C)O[C@H](CO)[C@@H](O[C@@H]3O[C@@H](C)[C@H](O)[C@@H](O)[C@H]3O)[C@@H]2O)[C@H](O)[C@H](O)[C@H]1O	inactive
C[C@@H]1O[C@@H](O[C@H]2[C@H](O[C@H]3CC[C@]4(C)[C@H]5CC=C6[C@@H]7CC(C)(C)CC[C@]7(C(=O)NCc7cccs7)CC[C@@]6(C)[C@]5(C)CC[C@H]4C3(C)C)O[C@H](CO)[C@@H](O[C@@H]3O[C@@H](C)[C@H](O)[C@@H](O)[C@H]3O)[C@@H]2O)[C@H](O)[C@H](O)[C@H]1O	inactive
COc1ccccc1NC(=O)[C@]12CCC(C)(C)C[C@H]1C1=CC[C@@H]3[C@@]4(C)CC[C@H](O[C@@H]5O[C@H](CO)[C@@H](O[C@@H]6O[C@@H](C)[C@H](O)[C@@H](O)[C@H]6O)[C@H](O)[C@H]5O[C@@H]5O[C@@H](C)[C@H](O)[C@@H](O)[C@H]5O)C(C)(C)[C@@H]4CC[C@@]3(C)[C@]1(C)CC2	inactive
